The text below walks through data of ChEMBL document CHEMBL4130378, “Discovery of pentacyclic triterpene 3β-ester derivatives as a new class of cholesterol ester transfer protein inhibitors” (Eur J Med Chem, 2017).

In series [1] the test system is Cavia porcellus. Description: Antihyperlipidemic activity in high-fat fed guinea pig model assessed as increase in plasma HDL cholesterol level at 30 mg/kg administered via oral gavage as qd for 14 days measured 2 hrs post dose on day 14 relative to control. The series is classed as functional. The method in brief:
(§1)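 Male guinea pigs, 12 weeks old, fed a high-fat diet (2.5% coconut oil, 0.25% cholesterol) for two weeks. Gavage at 30 mg/kg once daily for two weeks while the diet continued. Plasma taken retro-orbitally 2 h after the day-14 dose. HDL-C, LDL-C, TG and TC reported as mean ± SD (n ≥ 6) versus the untreated high-fat model group.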

Series [2] concerns Mus musculus. Kind of series: Hypolipidemic activity in transgenic ap2-CETPTg mouse model assessed as reduction in plasma total cholesterol levels at 30 mg/kg, po qd for 14 days measured 2 hrs post dose on day 14 by automated lipid analyzer relative to control. Format: functional. Also on record: scale not given: the % may be the effect or the level left. The method in brief: (§2)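 ap2-CETPTg mice, which express human CETP in adipose tissue. Oral 30 mg/kg once daily for two weeks in DMSO/cremophor/saline 3:4:93. Retro-orbital blood drawn 2 h after the day-14 dose. HDL-C, LDL-C, TG and TC measured on an automated lipid analyzer, mean ± SD (n ≥ 6), versus control group.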

The subject of series [3] is Cavia porcellus. Kind of series: Antihyperlipidemic activity in normal fed guinea pig model assessed as increase in plasma HDL cholesterol level at 30 mg/kg administered via oral gavage as qd for 14 days measured 2 hrs post dose on day 14 relative to control. Format: functional. The method in brief:
(§3)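 Male guinea pigs, 12 weeks old, on normal diet. Gavage at 30 mg/kg once daily for two weeks. Retro-orbital plasma collected 2 h after dosing on day 14. HDL-C and LDL-C reported as mean ± SD (n ≥ 6) versus vehicle control group.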

Series [4] in a line: AUC (0 to 48 hrs) in normal fed guinea pig at 30 mg/kg administered via oral gavage by LC-MS/MS analysis. Format: ADME, organism-based, Cavia porcellus. Also on record: time < 48 hr, dose 30 mg/kg, route oral. As to conditions: in vivo.
Series [5] deals with Mus musculus. Description: Hypolipidemic activity in transgenic ap2-CETPTg mouse model assessed as reduction in plasma triglyceride levels at 30 mg/kg, po qd for 14 days measured 2 hrs post dose on day 14 by automated lipid analyzer relative to control. Format: functional. Also noted: scale not given: the % may be the effect or the level left. The method in brief:
as §2

Series [6] deals with Cavia porcellus. Description: Toxicity in normal fed guinea pig model assessed as effect on systolic blood pressure at 30 mg/kg administered via oral gavage as qd for 14 days. Format: organism-based. As to conditions: in vivo, 336 h.
Series [7] deals with Cavia porcellus. Kind of series: Hypolipidemic activity in high-fat fed guinea pig model assessed as reduction in plasma total cholesterol levels at 30 mg/kg administered via oral gavage as qd for 14 days measured 2 hrs post dose on day 14 relative to control. Format: functional. Also on record: scale not given: the % may be the effect or the level left. The method in brief: as §1

Series [8] has as its system Cavia porcellus. Description: Toxicity in high-fat fed guinea pig model assessed as effect on systolic blood pressure at 30 mg/kg administered via oral gavage as qd for 14 days. Format: organism-based. As to conditions: in vivo, 336 h.
Series [9] can be described thus: Terminal half life in normal fed guinea pig at 30 mg/kg administered via oral gavage by LC-MS/MS analysis. Format: ADME, organism-based, Cavia porcellus. As to conditions: in vivo, read-out: beta t1/2 (converted).
Series [10] concerns Mus musculus. Kind of series: Hypolipidemic activity in transgenic ap2-CETPTg mouse model assessed as reduction in plasma LDL cholesterol levels at 30 mg/kg, po qd for 14 days measured 2 hrs post dose on day 14 by automated lipid analyzer relative to control. The series is classed as functional. Also noted: scale not given: the % may be the effect or the level left. In outline: as §2

The target of series [11] is T1, Cholesteryl ester transfer protein (Homo sapiens, UniProt P11597).
T1 sequence (P11597 whole entry): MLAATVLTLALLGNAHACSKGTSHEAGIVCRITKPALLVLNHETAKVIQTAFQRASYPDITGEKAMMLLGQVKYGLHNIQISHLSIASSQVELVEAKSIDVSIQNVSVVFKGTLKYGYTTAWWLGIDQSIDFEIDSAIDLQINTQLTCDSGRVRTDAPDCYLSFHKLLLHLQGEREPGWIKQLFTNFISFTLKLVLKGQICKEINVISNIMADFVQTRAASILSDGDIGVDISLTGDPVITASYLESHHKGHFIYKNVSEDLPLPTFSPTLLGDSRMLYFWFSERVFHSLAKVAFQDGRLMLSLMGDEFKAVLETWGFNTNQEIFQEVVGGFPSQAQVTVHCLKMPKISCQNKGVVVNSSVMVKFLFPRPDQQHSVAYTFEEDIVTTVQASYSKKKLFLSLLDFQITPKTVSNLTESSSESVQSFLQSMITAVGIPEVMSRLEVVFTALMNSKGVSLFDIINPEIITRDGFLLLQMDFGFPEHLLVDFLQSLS
Description: Inhibition of recombinant human CETP after 3 hrs using fluorescent cholesteryl containing HDL after 3 hrs by fluorescence assay. As to conditions: read-out: IC50.

Series [12] deals with Cavia porcellus. Description: Hypolipidemic activity in normal fed guinea pig model assessed as reduction in plasma LDL cholesterol levels at 30 mg/kg administered via oral gavage as qd for 14 days measured 2 hrs post dose on day 14 relative to control. Also on record: scale not given: the % may be the effect or the level left. The series is classed as functional. The method in brief:
as §3

Series [13] can be described thus: MRT (0 to infinity) in normal fed guinea pig at 30 mg/kg administered via oral gavage by LC-MS/MS analysis. Format: ADME, organism-based, Cavia porcellus. As to conditions: in vivo.
Series [14] can be described thus: AUC (0 to infinity) in normal fed guinea pig at 30 mg/kg administered via oral gavage by LC-MS/MS analysis. The series is classed as ADME, organism-based, Cavia porcellus. Also noted: dose 30 mg/kg, route oral, time infinity. As to conditions: in vivo.
The test system of series [15] is Cavia porcellus. Kind of series: Hypolipidemic activity in high-fat fed guinea pig model assessed as reduction in plasma LDL cholesterol levels at 30 mg/kg administered via oral gavage as qd for 14 days measured 2 hrs post dose on day 14 relative to control. The series is classed as functional. Also on record: scale not given: the % may be the effect or the level left. The method in brief: as §1

In series [16] the test system is Mus musculus. Kind of series: Antihyperlipidemic activity in transgenic ap2-CETPTg mouse model assessed as increase in plasma HDL cholesterol levels at 30 mg/kg, po qd for 14 days measured 2 hrs post dose on day 14 by automated lipid analyzer relative to control. Format: functional. In outline: as §2
Series [17] concerns Cavia porcellus. Kind of series: Hypolipidemic activity in high-fat fed guinea pig model assessed as reduction in plasma triglyceride levels at 30 mg/kg administered via oral gavage as qd for 14 days measured 2 hrs post dose on day 14 relative to control. Also noted: scale not given: the % may be the effect or the level left. Format: functional. In outline: as §1
The subject of series [18] is Cavia porcellus. Description: Drug metabolism in normal fed guinea pig assessed as formation of oleanolic acid at 30 mg/kg administered via oral gavage by LC-MS/MS analysis. Format: ADME, organism-based. As to conditions: in vivo.
Series [19] is described as follows: Octanol-water partition coefficient, log P of the compound at pH 7.4 by HPLC based shake flask method. Format: physicochemical.
The nature of series [20]: Aqueous solubility of the compound. The series is classed as physicochemical. As to conditions: buffer.
Series [21] in a line: Tmax in normal fed guinea pig at 30 mg/kg administered via oral gavage by LC-MS/MS analysis. Format: ADME, organism-based, Cavia porcellus. As to conditions: in vivo.
Series [22] is described as follows: MRT (0 to 48 hrs) in normal fed guinea pig at 30 mg/kg administered via oral gavage by LC-MS/MS analysis. Format: ADME, organism-based, Cavia porcellus. As to conditions: in vivo.
The nature of series [23]: Cmax in normal fed guinea pig at 30 mg/kg administered via oral gavage by LC-MS/MS analysis. The series is classed as ADME, organism-based, Cavia porcellus. Also on record: dose 30 mg/kg, route oral. As to conditions: in vivo.
Series [24] concerns the target T2, Pancreatic triacylglycerol lipase (Sus scrofa, UniProt P00591).
T2 sequence (P00591 whole entry): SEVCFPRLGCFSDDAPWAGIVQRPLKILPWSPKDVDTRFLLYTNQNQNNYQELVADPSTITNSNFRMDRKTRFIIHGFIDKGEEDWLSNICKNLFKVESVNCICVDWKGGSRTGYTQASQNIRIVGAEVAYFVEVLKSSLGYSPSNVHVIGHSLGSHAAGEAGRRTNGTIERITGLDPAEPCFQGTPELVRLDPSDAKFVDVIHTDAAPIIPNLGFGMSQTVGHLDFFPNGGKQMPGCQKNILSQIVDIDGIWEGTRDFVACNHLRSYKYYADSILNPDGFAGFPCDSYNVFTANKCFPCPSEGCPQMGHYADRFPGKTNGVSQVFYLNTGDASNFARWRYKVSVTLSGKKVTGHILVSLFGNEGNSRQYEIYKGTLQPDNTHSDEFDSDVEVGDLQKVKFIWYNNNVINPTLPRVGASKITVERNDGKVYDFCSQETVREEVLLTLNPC
Description: Inhibition of porcine pancreatic lipase using 2,3-dimercaptopropan-1-ol tributyrate as substrate preincubated for 5 mins followed by substrate addition measured after 30 mins by colorimetric assay.

For series [25], the system named is Cavia porcellus. Kind of series: Drug level in normal fed guinea pig treated with 3-beta-[(2-Carboxyphenyl)carbonyloxy]-olean-12-en-28-oic acid at 30 mg/kg administered via oral gavage by LC-MS/MS analysis. Format: ADME, organism-based. As to conditions: in vivo.

Consider `CC1(C)CC[C@]2(C(=O)O)CC[C@]3(C)C(=CC[C@@H]4[C@@]5(C)CC[C@H](OC(=O)c6ccccc6C(=O)O)C(C)(C)[C@@H]5CC[C@]43C)[C@@H]2C1`, for which the Activity in series [1] was 72.8%; in series [2], 5.8%; in [3], 32.3%; in series [5], 29.3%; in series [6], “Non-Toxic”; in [7], 20.3%. In addition, the Activity result in series [8] is recorded as “Non-Toxic”; in [10], 34.2%; in series [12], 19.8%; in series [15], 40.8%; in [16] it was 11.1%; in [17], 27.3%. Also, the AUC(0-t) at 48 h in series [4] is 9340 ng·h/mL. Further, the half-life in series [9] is 18.8 h. Also, the IC50 in series [11] was determined as 2.3 µM. Moreover, the MRT inf in series [13] was found to be 23.4 h. In series [14], this compound displayed an AUC(0-inf) of 10900 ng·h/mL. In addition, the Drug metabolism entry in [18] is on record as “Metabolite_Detected”. Moreover, the logD in [19] is 0.49. In addition, the solubility result in [20] is reported as “Soluble”. In addition, the Tmax in series [21] turned out to be 1.46 h. The same compound yielded an MRT last in series [22] of 14.9 h. The compound also came in with a Cmax in [23] of 1270 ng/mL.
Consider `CC1(C)CC[C@]2(C(=O)O)CC[C@]3(C)C(=CC[C@@H]4[C@@]5(C)CC[C@H](OC(=O)CCC(=O)NCCS(=O)(=O)O)C(C)(C)[C@@H]5CC[C@]43C)[C@@H]2C1`, for which the IC50 in series [11] was 23.1 µM.
`CCOC(=O)N1c2ccc(C(F)(F)F)cc2[C@@H](N(Cc2cc(C(F)(F)F)cc(C(F)(F)F)c2)C(=O)OC)C[C@H]1CC` [TORCETRAPIB] had a logD in series [19] of 1.05.
For `CC1(C)CC[C@]2(C(=O)O)CC[C@]3(C)C(=CC[C@@H]4[C@@]5(C)CC[C@H](OC(=O)CCN6CCOCC6)C(C)(C)[C@@H]5CC[C@]43C)[C@@H]2C1`, in series [11], the IC50 turned out to be 68.5 µM.
With `CC1(C)CC[C@]2(C(=O)O)CC[C@]3(C)C(=CC[C@@H]4[C@@]5(C)CC[C@H](OC(=O)CCC(=O)O)C(C)(C)[C@@H]5CC[C@]43C)[C@@H]2C1` [OLEANOLIC ACID 3-O-SUCCINATE], the IC50 in [11] was 4.3 µM.
`CC1(C)CC[C@]2(C(=O)O)CC[C@]3(C)C(=CC[C@@H]4[C@@]5(C)CC[C@H](OC(=O)CCCCC(=O)O)C(C)(C)[C@@H]5CC[C@]43C)[C@@H]2C1`: in series [11], the IC50 worked out at 7 µM.
The same measure, in the same setting: the same measure for `CC1(C)CC[C@]2(C(=O)OCC(=O)O)CC[C@]3(C)C(=CC[C@@H]4[C@@]5(C)CC[C@H](OC(=O)CCCC(=O)O)C(C)(C)[C@@H]5CC[C@]43C)[C@@H]2C1`: 38.9 µM; for `CC1(C)CC[C@]2(C(=O)O)CC[C@]3(C)C(=CC[C@@H]4[C@@]5(C)CC[C@H](OC(=O)CCCC(=O)O)C(C)(C)[C@@H]5CC[C@]43C)[C@@H]2C1`: 3.5 µM.
Consider `CC1(C)CC[C@]2(C(=O)O)CC[C@]3(C)C(=CC[C@@H]4[C@@]5(C)CC[C@H](O)C(C)(C)[C@@H]5CC[C@]43C)[C@@H]2C1` [OLEANOLIC_ACID], for which the AUC(0-t) at 48 h in series [4] is 291 ng·h/mL. The compound further had an IC50 in series [24] of 182 µM. In series [9], the half-life is 11.7 h. In addition, the mean residence time MRT inf in [13] was determined as 15 h. Moreover, the AUC(0-inf) in series [14] came to 312 ng·h/mL. Moreover, in series [21], the Tmax is 0.75 h. For the same compound, in series [22], the MRT last is 11.7 h. The Drug metabolism entry in [25] is on record as “Metabolite_Detected”. In [23], this compound had a Cmax of 52.2 ng/mL.
